Assay results as given in ChEMBL document CHEMBL1127577, “Identification of tricyclic analogs related to ellagic acid as potent/selective tyrosine protein kinase inhibitors” (J Med Chem, 1994).
Values joined by “and” are separate entries in the source; they are usually repeats but may differ in a detail not shown here. Equal entries are not always repeated. Values belong to the compound of their own block, whether it stands above or below them.

Legend:
[1] = molecular target: Proto-oncogene tyrosine-protein kinase Src (Homo sapiens, UniProt P12931); assay: Tested for in vitro inhibitory activity against tyrosine protein kinase pp60 c-src
Procedure, shortened: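 pp60c-src purified from human platelet membrane vesicles by anti-src immunoaffinity chromatography. Reaction stopped after 45 min with 5% phosphoric acid; nitrocellulose filter capture. Six inhibitor concentrations in triplicate; IC50 from mean of ≥2 determinations.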

[2] = molecular target: cAMP-dependent protein kinase (PKA) (Homo sapiens, UniProt P22694+P17612+P22612); assay: In vitro inhibitory activity against protein kinase A; type: protein assay, unidentified
Procedure, shortened: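 PKA catalytic subunit, 0.8 unit/assay, with Kemptide (LRRASLG) at 10 µg/mL. Buffers and procedure as for the src assay: 50 mM HEPES pH 7.4, 0.015% Brij 35, 0.1 mM EDTA, [γ-32P]ATP transfer, phosphoric acid stop, filter capture. Six inhibitor concentrations in triplicate; IC50 from mean of ≥2 determinations.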

[3] = Reaction rate parameter value for phosphate with transfer with respect to ATP
Procedure, shortened: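 Platelet pp60c-src, same peptide-phosphorylation assay run at four ATP levels (5, 50, 400 µM, 2 mM), six inhibitor concentrations in triplicate at each. Apparent KM and Vmax shifts used to pick an inhibition model; data fitted for KM, Vmax and KI, with fit quality given as RMS. Values from a representative experiment with substrate-only controls.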

Proto-oncogene tyrosine-protein kinase Src, sequence (P12931 2-536 limits assumed): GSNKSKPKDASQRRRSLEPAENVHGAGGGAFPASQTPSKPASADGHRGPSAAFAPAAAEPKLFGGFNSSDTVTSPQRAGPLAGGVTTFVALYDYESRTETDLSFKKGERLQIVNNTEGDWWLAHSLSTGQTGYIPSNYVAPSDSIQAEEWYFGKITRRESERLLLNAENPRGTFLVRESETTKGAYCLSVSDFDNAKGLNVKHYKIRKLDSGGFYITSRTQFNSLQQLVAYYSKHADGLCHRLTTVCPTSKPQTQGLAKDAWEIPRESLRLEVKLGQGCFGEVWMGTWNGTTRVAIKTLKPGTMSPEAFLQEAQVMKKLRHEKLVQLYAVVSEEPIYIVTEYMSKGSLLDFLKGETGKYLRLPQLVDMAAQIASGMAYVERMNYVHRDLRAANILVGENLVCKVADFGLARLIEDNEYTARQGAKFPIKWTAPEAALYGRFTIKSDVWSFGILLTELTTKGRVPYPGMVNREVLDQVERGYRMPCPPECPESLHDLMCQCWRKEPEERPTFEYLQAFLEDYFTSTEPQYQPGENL

Compound: Oc1cc2c3cc(O)c(O)cc3n(Cc3cccnc3)c2cc1O
- IC50 [1]: 8 µM
- IC50 [2]: 108 µM

Compound: Oc1cc2nc(O)c3c(O)c(O)ccc3c2cc1O
- IC50 [1]: 0.9 µM
- IC50 [2]: 92 µM

Compound: O=c1c2c(O)c(O)ccc2c2cc(O)c(O)cc2n1Cc1ccc(S(=O)(=O)c2ccccc2)cc1
- IC50 [1]: 7.2 µM
- IC50 [2]: 634 µM

Compound: O=C(c1ccc2ccccc2c1)n1c2cc(O)c(O)cc2c2ccc(O)c(O)c21
- IC50 [1]: 0.5 µM
- IC50 [2]: 1 µM

Compound: O=C(c1ccc(-c2ccccc2)cc1)n1c2cc(O)c(O)cc2c2ccc(O)c(O)c21
- IC50 [1]: 0.6 µM
- IC50 [2]: 3.2 µM

Compound: N#Cc1ccc(Cn2c3cc(O)c(O)cc3c3c(Br)cc(O)c(O)c32)cc1
- IC50 [1]: 0.9 µM
- IC50 [2]: 6.6 µM

Compound: CS(=O)(=O)c1ccc(C(=O)n2c3cc(O)c(O)cc3c3ccc(O)c(O)c32)cc1
- IC50 [1]: 0.4 µM
- IC50 [2]: 40 µM

Compound: O=S(=O)(c1ccccc1)c1ccc(Cn2c3cc(O)c(O)cc3c3ccc(O)c(O)c32)cc1
- IC50 [1]: 0.6 µM
- IC50 [2]: 317 µM

Compound: O=S(=O)(c1ccccc1)n1c2cc(O)c(O)cc2c2ccc(O)c(O)c21
- IC50 [1]: 15 µM
- IC50 [2]: 250 µM

Compound: Oc1cc2c3ccc(O)c(O)c3n(Cc3ccc(Br)cc3)c2cc1O
- IC50 [1]: 3.4 µM
- IC50 [2]: 374 µM

Compound: N#Cc1ccc(Cn2c3cc(O)c(O)cc3c3ccc(O)c(O)c32)cc1
- IC50 [1]: 0.4 µM
- IC50 [2]: 275 µM

Compound: Oc1cc2nc(O)c3cc(O)c(O)cc3c2cc1O
- IC50 [1]: 1 µM
- IC50 [2]: > 800 µM

Compound: O=C(c1ccccc1)n1c2cc(O)c(O)cc2c2cc(O)c(O)cc21
- IC50 [1]: 4 µM
- IC50 [2]: 415 µM

Compound: CC(C)(C)c1ccc(C(=O)n2c3cc(O)c(O)cc3c3ccc(O)c(O)c32)cc1
- IC50 [1]: 0.7 µM
- IC50 [2]: 50 µM

Compound: O=S(=O)(c1cc(Cl)ccc1Cl)n1c2cc(O)c(O)cc2c2ccc(O)c(O)c21
- IC50 [1]: 7.7 µM
- IC50 [2]: 223 µM

Compound: Oc1cc2c3ccc(O)c(O)c3n(Cc3ccccc3)c2cc1O
- IC50 [1]: 2 µM
- IC50 [2]: 210 µM

Compound: O=C(c1ccc(C(F)(F)F)cc1)n1c2cc(O)c(O)cc2c2ccc(O)c(O)c21
- IC50 [1]: 0.7 µM
- IC50 [2]: 10 µM

Compound: O=C(c1cccc([N+](=O)[O-])c1)n1c2cc(O)c(O)cc2c2ccc(O)c(O)c21
- IC50 [1]: 0.6 µM
- IC50 [2]: 1.5 µM

Compound: Oc1cc2[nH]c3c(O)c(O)cc(Br)c3c2cc1O
- IC50 [1]: 0.6 µM
- IC50 [2]: 17 µM

Compound: O=S(=O)(c1ccccc1)n1c2cc(O)c(O)cc2c2cc(O)c(O)cc21
- IC50 [1]: 24 µM
- IC50 [2]: > 600 µM

Compound: CCn1c(=O)c2c(O)c(O)ccc2c2cc(O)c(O)cc21
- IC50 [1]: 11 µM
- IC50 [2]: 541 µM

Compound: O=C(c1ccccc1)n1c2cc(O)c(O)cc2c2ccc(O)c(O)c21
- IC50 [1]: 0.9 µM
- IC50 [2]: 240 µM

Compound: Oc1cc2[nH]c3cc(O)c(O)cc3c2cc1O
- IC50 [1]: 1.5 µM
- Ki [3]: 1.06 µM and 0.53 µM
- Km [3]: 68.1 µM and 29.2 µM
- IC50 [2]: 58 µM

Compound: Oc1cc2c3cc(O)c(O)cc3n(Cc3ccccc3)c2cc1O
- IC50 [1]: 7 µM
- IC50 [2]: 115 µM

Compound: O=C(c1ccc(C(F)(F)F)cc1)n1c2cc(O)c(O)cc2c2c(Br)cc(O)c(O)c21
- IC50 [1]: 2 µM
- IC50 [2]: 7 µM

Compound: O=c1c2c(O)c(O)ccc2c2cc(O)c(O)cc2n1Cc1ccc(Cl)c(Cl)c1
- IC50 [1]: 197 µM
- IC50 [2]: 410 µM

Compound: O=c1c2cc(O)c(O)cc2c2cc(O)c(O)cc2n1Cc1ccccc1
- IC50 [1]: 5.4 µM
- IC50 [2]: 390 µM

Compound: O=C(CCc1ccccc1)n1c2cc(O)c(O)cc2c2ccc(O)c(O)c21
- IC50 [1]: 0.4 µM
- IC50 [2]: 2.3 µM

Compound: CCn1c(=O)c2cc(O)c(O)cc2c2cc(O)c(O)cc21
- IC50 [1]: 4.1 µM
- IC50 [2]: > 2000 µM

Compound: CC(C)(C)c1ccc(C(=O)n2c3cc(O)c(O)cc3c3c(Br)cc(O)c(O)c32)cc1
- IC50 [1]: 12 µM
- IC50 [2]: 40 µM

Compound: O=c1oc2c(O)c(O)cc3c(=O)oc4c(O)c(O)cc1c4c23 [ELLAGIC ACID]
- IC50 [1]: 0.3 µM
- IC50 [2]: 0.6 µM

More lines, now with the values ahead:

- IC50 [1]: 12 µM
- IC50 [2]: 168 µM
Compound: O=[N+]([O-])c1ccc(S(=O)(=O)n2c3cc(O)c(O)cc3c3ccc(O)c(O)c32)cc1

- IC50 [1]: 2 µM
- IC50 [2]: 51 µM
Compound: O=c1c2cc(O)c(O)cc2c2cc(O)c(O)cc2n1Cc1ccc(S(=O)(=O)c2ccccc2)cc1

- IC50 [1]: 9 µM
- IC50 [2]: 4 µM
Compound: CS(=O)(=O)c1ccc(C(=O)n2c3cc(O)c(O)cc3c3c(Br)cc(O)c(O)c32)cc1

- IC50 [1]: 0.9 µM
- IC50 [2]: 435 µM
Compound: Oc1cc2c3ccc(O)c(O)c3n(Cc3c(Cl)cccc3Cl)c2cc1O

- IC50 [1]: 0.9 µM
- IC50 [2]: 8.4 µM
Compound: O=c1c2cc(O)c(O)cc2c2cc(O)c(O)cc2n1Cc1ccc([N+](=O)[O-])cc1

- IC50 [1]: 1.4 µM
- IC50 [2]: 4.2 µM
Compound: O=C(c1ccc(Br)cc1)n1c2cc(O)c(O)cc2c2ccc(O)c(O)c21

- IC50 [1]: 14 µM
- IC50 [2]: 78 µM
Compound: O=S(=O)(Cc1ccccc1)n1c2cc(O)c(O)cc2c2ccc(O)c(O)c21

- IC50 [1]: 1.3 µM
- IC50 [2]: 20 µM
Compound: O=c1c2cc(O)c(O)cc2c2cc(O)c(O)cc2n1Cc1ccc(Cl)c(Cl)c1

- IC50 [1]: 0.8 µM
- IC50 [2]: 47 µM
Compound: Oc1cc2[nH]c3c(O)c(O)ccc3c2cc1O

- IC50 [1]: 21 µM
- IC50 [2]: 284 µM
Compound: O=c1c2c(O)c(O)ccc2c2cc(O)c(O)cc2n1Cc1ccccc1

- IC50 [1]: 0.5 µM
- IC50 [2]: 0.5 µM
Compound: Oc1cc2c3ccc(O)c(O)c3n(CCCc3ccccc3)c2cc1O

- IC50 [1]: 61 µM
- IC50 [2]: 309 µM
Compound: O=c1c2c(O)c(O)ccc2c2cc(O)c(O)cc2n1Cc1ccc([N+](=O)[O-])cc1

- IC50 [1]: 9 µM
- IC50 [2]: 50 µM
Compound: Oc1cc2c3ccc(O)c(O)c3n(Cc3ccc(C(F)(F)F)cc3)c2cc1O

- IC50 [1]: 1.7 µM
- IC50 [2]: 23 µM
Compound: Cc1cccc(Cn2c3cc(O)c(O)cc3c3ccc(O)c(O)c32)c1
